The values that follow come from paper PMC11447854 (ACS Omega, 2024).

As usually defined, the IC50 is the concentration that inhibits the measured activity by half.

In one assay the test system is HeLa cells. The assay is described as follows: cells. It is filed as cell-based, human. Particulars: for IC50: Homo sapiens, HeLa, 24 h, read-out: cell-based IC50 (HeLa, μM); for F, activity fold compared to hit compounds, F = IC50(Hit)/IC50(Lead): from HeLa IC50, hit = 6a, 7a or 8a of the same series; for activity improvement compared to gefitinib (fold): HeLa cells, IC50 versus commercial drug gefitinib.

The subject of a further assay is HEK293 cells. The assay is described as follows: CCK8 proliferation inhibition assay, HEK293 normal cells. It is filed as cell-based, human. Particulars: for IC50: Homo sapiens, HEK293, read-out: cell-based IC50 (HEK293, μM); for SI = IC50(HEK293)/IC50(HeLa): fold selectivity for cancer cells (HeLa) over normal cells (HEK293). Put shortly:
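HEK293 and HeLa cells were seeded at 5000 cells/well and grown 24 h at 37 °C, 5% CO2. They were then exposed 24 h to test compound at 1.0–10.0 mg/L in serum-free medium, alongside untreated, DMSO-solvent and gefitinib controls. After a PBS wash and 3 h with CCK8, […]. IC50 came from inhibition relative to control. SI = IC50(HEK293)/IC50(HeLa).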
Background: Tetrazolium dyes change colour on reduction, which living cells bring about.

The next assay concerns the target T1, rhCOX-2 (Homo sapiens, UniProt P35354).
T1 sequence (P35354 18-604): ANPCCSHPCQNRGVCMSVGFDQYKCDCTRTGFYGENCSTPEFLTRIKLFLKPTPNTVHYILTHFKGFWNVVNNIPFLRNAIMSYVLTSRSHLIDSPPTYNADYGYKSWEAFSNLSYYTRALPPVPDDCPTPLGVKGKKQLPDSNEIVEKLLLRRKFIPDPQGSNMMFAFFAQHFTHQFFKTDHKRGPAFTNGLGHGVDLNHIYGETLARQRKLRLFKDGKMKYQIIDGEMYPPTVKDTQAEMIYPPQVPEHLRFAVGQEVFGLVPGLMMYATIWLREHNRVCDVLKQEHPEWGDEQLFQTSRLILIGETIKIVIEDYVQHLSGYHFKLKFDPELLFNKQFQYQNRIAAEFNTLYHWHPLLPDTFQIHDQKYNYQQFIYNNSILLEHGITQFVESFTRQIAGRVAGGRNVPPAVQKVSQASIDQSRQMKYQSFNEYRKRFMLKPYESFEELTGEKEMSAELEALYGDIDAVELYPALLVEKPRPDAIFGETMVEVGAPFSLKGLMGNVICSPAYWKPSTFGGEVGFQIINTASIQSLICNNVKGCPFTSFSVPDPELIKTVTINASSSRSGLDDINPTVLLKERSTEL
The assay is described as follows: COX-2 enzyme-based activity test. It is filed as biochemical.

A value given as a limit tells only on which side of the number the result lay.

Turning to `C/C(=N\NC(=O)C(C)c1ccc(CC(C)C)cc1)c1cc2ccccc2oc1=O` (centres unmarked) [6a, (E)-2-(4-Isobutylphenyl)-N′-(1-(2-oxo-2H-chromen-3-yl)ethylidene)propanehydrazide], in the assay with HeLa cells, the IC50 was found to be 4.64 µM and the “F, activity fold compared to hit compounds, F = IC50(Hit)/IC50(Lead)” value (“F, activity fold” below) came to 1.00.

Take `C/C(=N\NC(=O)C(C)c1ccc(CC(C)C)cc1)c1cc2cc(F)ccc2oc1=O` (centres unmarked) [6b, (E)-N′-(1-(6-Fluoro-2-oxo-2H-chromen-3-yl)ethylidene)-2-(4-isobutylphenyl)propanehydrazide]: in the assay with HeLa cells, the IC50 is 2.59 µM and the “F, activity fold” value is given as 1.78.

With `C/C(=N\NC(=O)C(C)c1ccc(CC(C)C)cc1)c1cc2cc(Br)cc(Br)c2oc1=O` (centres unmarked) [6c, (E)-N′-(1-(6,8-Dibromo-2-oxo-2H-chromen-3-yl)ethylidene)-2-(4-isobutylphenyl)propanehydrazide], in the assay with HEK293 cells, the IC50 was determined as 32.2 µM and the “SI = IC50(HEK293)/IC50(HeLa)” value turned out to be 53.18. On rhCOX-2, this compound gave an IC50 of 2670 nM. Also, in the assay on HeLa cells, the “activity improvement compared to gefitinib (fold)” value was “approximately 10 fold”; the IC50 came out at 0.606 µM; the “F, activity fold” value is listed as 7.61.

The compound `C/C(=N\NC(=O)C(C)c1ccc(CC(C)C)cc1)c1cc2ccc(O)cc2oc1=O` (centres unmarked) [6d, (E)-N′-(1-(7-Hydroxy-2-oxo-2H-chromen-3-yl)ethylidene)-2-(4-isobutylphenyl)propanehydrazide] returned an IC50 at rhCOX-2 of 1040 nM. Also, in the assay with HeLa cells, the IC50 stood at 6.65 µM and the “F, activity fold” value amounted to 0.69.

With `C/C(=N\NC(=O)C(C)c1ccc(CC(C)C)cc1)c1cc2cc(C)ccc2oc1=O` (centres unmarked) [6e, (E)-2-(4-Isobutylphenyl)-N′-(1-(6-methyl-2-oxo-2H-chromen-3-yl)ethylidene)propanehydrazide], in the assay with HeLa cells, the IC50 was found to be 2.19 µM and the “F, activity fold” value came out at 2.11.

The compound `C/C(=N\NC(=O)C(C)c1ccc(CC(C)C)cc1)c1cc2cc(Cl)cc(Cl)c2oc1=O` (centres unmarked) [6f, (E)-N′-(1-(6,8-Dichloro-2-oxo-2H-chromen-3-yl)ethylidene)-2-(4-isobutylphenyl)propanehydrazide] showed an IC50 at rhCOX-2 of 1510 nM. In addition, in the assay with HeLa cells, the IC50 worked out at 4.34 µM and the “F, activity fold” value is reported as 1.06.

Take `C/C(=N\NC(=O)C(C)c1ccc(CC(C)C)cc1)c1cc2cc(Cl)ccc2oc1=O` (centres unmarked) [6g, (E)-N′-(1-(6-Chloro-2-oxo-2H-chromen-3-yl)ethylidene)-2-(4-isobutylphenyl)propanehydrazide]: in the assay with HeLa cells, the IC50 stood at 2.56 µM and the “F, activity fold” value was found to be 1.80.

On to `CC(C)Cc1ccc(C(C)C(=O)NNC(=O)c2cc3ccccc3oc2=O)cc1` (centres unmarked) [7a, N′-(2-(4-Isobutylphenyl)propanoyl)-2-oxo-2H-chromene-3-carbohydrazide], for which the IC50 against rhCOX-2 was determined as 2820 nM; in the assay with HeLa cells it was 4.61 µM. The “F, activity fold” value with HeLa cells was 1.00.

On to `Cc1ccc2oc(=O)c(C(=O)NNC(=O)C(C)c3ccc(CC(C)C)cc3)cc2c1` (centres unmarked) [7b, N′-(2-(4-Isobutylphenyl)propanoyl)-6-methyl-2-oxo-2H-chromene-3-carbohydrazide], for which, in the assay on HeLa cells, the IC50 worked out at 42.7 µM and the “F, activity fold” value worked out at 0.11.

For the compound `CC(C)Cc1ccc(C(C)C(=O)NNC(=O)c2cc3ccc(O)cc3oc2=O)cc1` (centres unmarked) [7c, 7-Hydroxy-N′-(2-(4-isobutylphenyl)propanoyl)-2-oxo-2H-chromene-3-carbohydrazide], in the assay on HeLa cells, the IC50 was 8.92 µM and the “F, activity fold” value stood at 0.52.

With `CC(C)Cc1ccc(C(C)C(=O)NNC(=O)c2cc3cc(Cl)ccc3oc2=O)cc1` (centres unmarked) [7d, 6-Chloro-N′-(2-(4-isobutylphenyl)propanoyl)-2-oxo-2H-chromene-3-carbohydrazide], in the assay with HeLa cells, the IC50 is 137 µM and the “F, activity fold” value is 0.03.

As for `CC(C)Cc1ccc(C(C)C(=O)NNC(=O)c2cc3cc(F)ccc3oc2=O)cc1` (centres unmarked) [7e, 6-Fluoro-N′-(2-(4-isobutylphenyl)propanoyl)-2-oxo-2H-chromene-3-carbohydrazide], on rhCOX-2, the IC50 stood at 294 nM. Besides, in the assay with HeLa cells, the IC50 came to 3.68 µM and the “F, activity fold” value turned out to be 1.25.

`CC(C)Cc1ccc(C(C)C(=O)NNC(=O)c2cc3cc([N+](=O)[O-])ccc3oc2=O)cc1` (centres unmarked) [7f, N′-(2-(4-Isobutylphenyl)propanoyl)-6-nitro-2-oxo-2H-chromene-3-carbohydrazide]: on rhCOX-2, the IC50 is 982 nM. Moreover, in the assay with HeLa cells, the IC50 was found to be 6.25 µM and the “F, activity fold” value was determined as 0.74.

Take `CC(C)Cc1ccc(C(C)C(=O)NNC(=O)c2cc3cc(Cl)cc(Cl)c3oc2=O)cc1` (centres unmarked) [7g, 6,8-Dichloro-N′-(2-(4-isobutylphenyl)propanoyl)-2-oxo-2H-chromene-3-carbohydrazide]: in the assay with HEK293 cells, the IC50 stood at 20 µM and the “SI = IC50(HEK293)/IC50(HeLa)” value stood at 25.49. Further, in the assay on HeLa cells, the “activity improvement compared to gefitinib (fold)” value is “approximately 10 fold”; the IC50 came out at 0.783 µM; the “F, activity fold” value is recorded as 5.89.

Consider `CC(C)Cc1ccc(C(C)C(=O)NNC(=O)c2cc3cc(Br)cc(Br)c3oc2=O)cc1` (centres unmarked) [7h, 6,8-Dibromo-N′-(2-(4-isobutylphenyl)propanoyl)-2-oxo-2H-chromene-3-carbohydrazide], for which, in the assay on HeLa cells, the IC50 was found to be 0.889 µM and the “F, activity fold” value amounted to 5.18.

Regarding `CC(C)Cc1ccc(C(C)c2nnc(-c3cc4ccccc4oc3=O)o2)cc1` (centres unmarked) [8a, 3-(5-(1-(4-Isobutylphenyl)ethyl)-1,3,4-oxadiazol-2-yl)-2H-chromen-2-one], in the assay with HeLa cells, the IC50 came to 4.66 µM and the “F, activity fold” value came to 1.00.

With `CC(C)Cc1ccc(C(C)c2nnc(-c3cc4cc(F)ccc4oc3=O)o2)cc1` (centres unmarked) [8b, 6-Fluoro-3-(5-(1-(4-isobutylphenyl)ethyl)-1,3,4-oxadiazol-2-yl)-2H-chromen-2-one], in the assay with HeLa cells, the IC50 is 122 µM and the “F, activity fold” value is listed as 0.04.

Take `CC(C)Cc1ccc(C(C)c2nnc(-c3cc4cc(Cl)ccc4oc3=O)o2)cc1` (centres unmarked) [8c, 6-Chloro-3-(5-(1-(4-isobutylphenyl)ethyl)-1,3,4-oxadiazol-2-yl)-2H-chromen-2-one]: in the assay on HeLa cells, the 50% inhibitory concentration (IC50) was 82.2 µM and the “F, activity fold” value is listed as 0.06.

For `CC(C)Cc1ccc(C(C)c2nnc(-c3cc4cc(Cl)cc(Cl)c4oc3=O)o2)cc1` (centres unmarked) [8d, 6,8-Dichloro-3-(5-(1-(4-isobutylphenyl)ethyl)-1,3,4-oxadiazol-2-yl)-2H-chromen-2-one], the IC50 in the assay on HeLa cells is more than 200 µM.

As to `CC(C)Cc1ccc(C(C)c2nnc(-c3cc4cc(Br)cc(Br)c4oc3=O)o2)cc1` (centres unmarked) [8e, 6,8-Dibromo-3-(5-(1-(4-isobutylphenyl)ethyl)-1,3,4-oxadiazol-2-yl)-2H-chromen-2-one], in the assay on HeLa cells, the IC50 was more than 200 µM.

With `Cc1ccc2oc(=O)c(-c3nnc(C(C)c4ccc(CC(C)C)cc4)o3)cc2c1` (centres unmarked) [8f, 3-(5-(1-(4-Isobutylphenyl)ethyl)-1,3,4-oxadiazol-2-yl)-6-methyl-2H-chromen-2-one], in the assay with HeLa cells, the IC50 worked out at 42.3 µM and the “F, activity fold” value came to 0.11.

With `CC(C)Cc1ccc(C(C)C(=O)O)cc1` (centres unmarked) [ibuprofen, reference compound], the IC50 in the assay with HeLa cells was more than 200 µM.
